In ChEMBL document CHEMBL3392973, “Insulin-mimetic selaginellins from Selaginella tamariscina with protein tyrosine phosphatase 1B (PTP1B) inhibitory activity” (J Nat Prod, 2015):
Where “and” joins values, the source holds several entries; their conditions need not be identical. Equal values may be shown once. Calls of active or inactive are those of the source. The calls are words filed in the database; no cut-off is given here.

Tests used:
[1] = molecular target: T1, Tyrosine-protein phosphatase non-receptor type 1 (Homo sapiens, UniProt P18031); assay: Inhibition of human recombinant PTP1B using p-nitrophenylphosphate as substrate
T1 sequence (P18031 whole entry): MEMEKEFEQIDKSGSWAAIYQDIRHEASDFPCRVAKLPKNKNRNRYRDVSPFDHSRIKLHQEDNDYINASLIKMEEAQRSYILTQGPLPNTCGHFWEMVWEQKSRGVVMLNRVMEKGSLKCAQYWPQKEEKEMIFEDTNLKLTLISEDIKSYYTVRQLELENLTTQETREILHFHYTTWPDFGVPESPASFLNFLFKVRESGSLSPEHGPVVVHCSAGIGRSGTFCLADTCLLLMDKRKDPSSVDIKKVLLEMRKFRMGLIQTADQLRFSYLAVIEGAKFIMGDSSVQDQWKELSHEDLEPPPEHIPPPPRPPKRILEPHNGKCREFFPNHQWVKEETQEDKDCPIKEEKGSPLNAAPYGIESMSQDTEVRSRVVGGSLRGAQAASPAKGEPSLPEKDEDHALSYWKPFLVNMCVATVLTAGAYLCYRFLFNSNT
Procedure, shortened: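 Human recombinant PTP1B in 50 mM citrate pH 6.0, 0.1 M NaCl, 1 mM EDTA, 1 mM DTT, ± sample, preincubated 10 min at 37 °C. Substrate 2 mM p-NPP, then 20 min at 20 °C, stopped with NaOH, A405. Blank without enzyme corrects for non-enzymatic hydrolysis. IC50 by regression, mean ± SD of three replicates.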

[2] = molecular target: T1, Tyrosine-protein phosphatase non-receptor type 1; assay: Mixed-competitive inhibition of human recombinant PTP1B using p-nitrophenylphosphate as substrate by Lineweaver-Burk plot analysis
3T3-L1 (Mus musculus) = assay: Induction of 2-NBDG uptake in mouse 3T3-L1 adipocyte cells at 5 uM after 24 hrs measured after 30 mins of 2-NBDG by fluorescence assay
[3] = Cytotoxicity against mouse NIH/3T3 cells at 50 uM after 48 hrs by MTT assay; details: nih3t3, 48 h
[4] = molecular target: T1, Tyrosine-protein phosphatase non-receptor type 1; assay: Uncompetitive inhibition of human recombinant PTP1B using p-nitrophenylphosphate as substrate by Lineweaver-Burk plot analysis
[5] = molecular target: T1, Tyrosine-protein phosphatase non-receptor type 1; assay: Noncompetitive inhibition of human recombinant PTP1B using p-nitrophenylphosphate as substrate by Lineweaver-Burk plot analysis

SMILES	IC50 [1]	Ki [2]	Ki [4] [µM]	Ki [5] [µM]	Activity (3T3-L1 (Mus musculus))	Activity [3]
COCc1ccc(-c2ccc(O)cc2O)c(C(O)(c2ccc(O)cc2)c2ccc(O)cc2)c1C#Cc1ccc(O)cc1	19.4 µM		15.1		Active	Non-toxic
O=C1C=CC(=C(c2ccc(O)cc2)c2c(-c3ccc(O)cc3)ccc(CO)c2C#Cc2ccc(O)cc2)C=C1	4.6 µM and 15.9 µM	3 µM and 13.9 µM			Active	Non-toxic
OCc1ccc(-c2ccc(O)cc2O)c(C(O)(c2ccc(O)cc2)c2ccc(O)cc2)c1C#Cc1ccc(O)cc1	21.6 µM			10.3	Active	Non-toxic

Second part, led by results:

IC50 [1]	Ki [2]	Ki [4] [µM]	Ki [5] [µM]	SMILES	Activity (3T3-L1 (Mus musculus))	Activity [3]
11.5 µM	8.9 µM			COc1ccc(C(=C2C=CC(=O)C=C2)c2c(-c3ccc(O)cc3)ccc(CO)c2C#Cc2ccc(O)cc2)cc1	Active	
0.7 µM				O=C(O)c1nnc(-c2ccc(-c3ccccc3)cc2)o1		
